The list is not random: actives were taken first. Their share in the collection is about 4.6%.
Mdm2 ligase inh = MDM2-luciferase reporter signal enhancers, primary screen, MDM2 E3 ligase inhibitor project, cell-based, luminescence, 1536-well | E3 ubiquitin-protein ligase Mdm2 (Homo sapiens), Q00987 | cell-based MDM2 ubiquitination luciferase reporter, 2 h; 0 = plate control, 100 = twice control, blank-subtracted | signal enhancement, % at 5 µM | 210,000 compounds, 0.11% hits;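 active = signal enhancement of 30% or more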;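 also: luminescence tracks abundance of the self-degrading MDM2-luciferase fusion protein; higher signal means inhibition of MDM2 E3 ligase activity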
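Buffer or medium: Cells held in DMEM | Assay system: Stable mammalian line carrying autodegrading MDM2–luciferase fusion reporter | Quantity: 2000 cells/well | Times: 4 h settle plus 2 h compound, 37 °C | Doses: One concentration, 5 µM, with 0.2% DMSO | Technique: Luminescence with SteadyLite reagent, 15 min at room temperature | Benchmarks: Plate controls and plate blanks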
STAT1 activator = STAT1 signaling activators, primary screen, cell-based, HTS, luciferase reporter; NIH 3T3 STAT1-luciferase reporter, IFN-gamma, luminescence; 100% = IFN-gamma alone, no compound; 200,000 compounds, 2.6% hits; AID 932, 2007; activation (% of control), % at 5.5 µM;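 active = activation above the screen-wide mean activation plus 3 SD, cut at about 130% in these data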;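 also: raw ratio to IFN-gamma control signal so 100% means no change and 0% no light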
NF-kB neuron act = activators of NF-kB expression in neurons, primary screen, cell-based, HTS | human neuronal cells, NF-kB reporter expression; stronger effect = higher value | fold change at 12.5 µM | 190,000 compounds, 1.6% hits | AID 1239, 2008; in the data active = fold change above about 3.3
APP 5'UTR act = activators of APP 5'UTR luciferase reporter, primary screen, SH-SY5Y cells; activation, % at 2 µM; SH-SY5Y APP 5'UTR luciferase reporter, luminescence; zero percent = DMSO vehicle wells; 190,000 compounds, 1% hits;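 active = activation above a set limit, based on mean plus 3 SD of controls, cut at about 140% in these data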
Wee1 degr inh = Wee1 degradation inhibitors, primary screen, cell-based, HeLa, Wee1K328M-luciferase, luminescence; Wee1-like protein kinase (Homo sapiens), P30291; HeLa Luc-Wee1K328M stability; 100% = proteasome inhibitor MG132 effect; 220,000 compounds, 1.2% hits; reporter increase, % at 5 µM;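 active = activation above the mean of all tested compounds plus 3 SD, set per screening run, cut at about 8.8% in these data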;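 also: cells exposed to compound for 20 h before luminescence read; 0% = DMSO alone and 100% = MG132 at 30 µM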
Target sequence (P30291 whole entry K328M): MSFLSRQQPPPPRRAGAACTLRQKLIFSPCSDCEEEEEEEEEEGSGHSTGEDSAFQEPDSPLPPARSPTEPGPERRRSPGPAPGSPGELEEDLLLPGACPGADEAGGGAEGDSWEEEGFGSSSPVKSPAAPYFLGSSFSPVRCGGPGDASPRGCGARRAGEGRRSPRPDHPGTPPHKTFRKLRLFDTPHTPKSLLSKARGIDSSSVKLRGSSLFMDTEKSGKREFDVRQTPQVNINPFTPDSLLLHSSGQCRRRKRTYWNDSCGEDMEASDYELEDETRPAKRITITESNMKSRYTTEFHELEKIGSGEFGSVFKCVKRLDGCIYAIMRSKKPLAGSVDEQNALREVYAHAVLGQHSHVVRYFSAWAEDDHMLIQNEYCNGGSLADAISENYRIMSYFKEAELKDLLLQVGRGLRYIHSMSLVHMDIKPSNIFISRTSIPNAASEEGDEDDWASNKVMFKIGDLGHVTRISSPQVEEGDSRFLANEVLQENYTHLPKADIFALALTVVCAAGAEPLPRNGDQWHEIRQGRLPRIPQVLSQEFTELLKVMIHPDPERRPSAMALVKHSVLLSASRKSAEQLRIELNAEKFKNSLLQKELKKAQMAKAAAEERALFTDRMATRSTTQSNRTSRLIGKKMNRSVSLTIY
p97 ATPase inh = inhibitors of human p97 ATPase, primary screen, biochemical; recombinant p97 ATPase, Kinase-Glo ATP luminescence, 3 h; 220,000 compounds, 0.42% hits; Transitional endoplasmic reticulum ATPase (Homo sapiens), P55072; AID 1481, 2009; inhibition, % at 8 µM; in the data active = inhibition above about 15%;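 also: 0% = DMSO vehicle and 100% = wells lacking enzyme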
Active calls of the source: *; / = not tested or not shown.

SMILES | Mdm2 ligase inh | STAT1 activator | NF-kB neuron act | APP 5'UTR act | Wee1 degr inh | p97 ATPase inh
O=C(O)CCNC(=O)CCCn1nnc2ccccc2c1=O | -7 | / | / | / | 9.5* | 10
CCN(CC)Cc1ccccc1Sc1ccccc1 | -84 | 98 | 1.1 | -17 | 5 | -6
COC(=O)Cc1ccc2oc(-c3cccnc3)nc2c1 | -11 | 128 | 1.9 | -3 | 4 | 1
COc1cc(CC(=O)Nc2ccccc2N2CCCCC2)cc(OC)c1OC | -18 | 90 | 1.1 | -3 | 9.4* | 3
CCc1c(C)nc(Nc2nc(C)c3ccc(OC)cc3n2)[nH]c1=O | -16 | 119 | 0.52 | -3 | 6 | 5
COc1ccccc1Cn1c(/C=C/c2ccccc2)nc2ccccc21 | -20 | 112 | 2 | 38 | 3 | 1
Nc1cccc(C(=O)OCC(=O)Nc2cccc3c2C(=O)c2ccccc2C3=O)c1 | -10 | 100 | 1.1 | -10 | 0 | -1
CSc1ccc(/C=N/NC(=O)c2ccccc2Cl)cc1 | / | 133* | / | 10 | 2 | 1
Cc1ccc(NC(=O)C2CCCN2C(=O)Oc2ccccc2)cc1C (stereo not drawn) | -1 | 104 | 1.1 | 6 | 0 | 5
Cc1scc(C(=O)N/N=C/c2ccsc2)c1C | -31 | 140* | 4.6* | 69 | 5 | 3
COc1ccc(Nc2nc(N)nc(CSC(=S)N3CCCCC3)n2)cc1 | 2 | 129* | 1.5 | 13 | -1 | 1
CCC(=O)Nc1cccc(NC(=S)NC(=O)c2ccc(C)cc2)c1 | -19 | 145* | 2.6 | 107 | -2 | -4
Cc1ccc2ccc(C(Nc3ccccn3)c3ccccc3)c(O)c2n1 (stereo not drawn) | 23 | 98 | 1.3 | 0 | 0 | -4
O=C(/C=C/c1ccc(Cl)c(Cl)c1)NC1=NCCS1 | -12 | 134* | 1.6 | 25 | 2 | -1
CCOc1ccc2nc(-c3ccc(OC)c(OC)c3)cc(C(=O)O)c2c1 | -29 | 92 | 0.95 | -2 | -1 | -2
O=C(c1cccs1)C1CCCN(Cc2nc(Cc3ccccc3F)no2)C1 (stereo not drawn) | -8 | 89 | / | 14 | 0 | -3
Cc1ccc(Cn2cccc(-c3nc4ccccc4s3)c2=O)cc1 | -16 | 140* | 2.6 | 31 | 1 | -8
c1ccc(-c2noc(C34CC5CC(CC(C5)C3)C4)n2)nc1 | -11 | 132* | 2.3 | 62 | 8 | -1
O=C(Oc1ccc(-c2cnc3ccccc3n2)cc1)c1cc([N+](=O)[O-])ccc1Cl | -4 | 103 | 1.7 | 71 | 2 | 3
CC(C)C/C=C1\CCc2c([nH]c3ccccc23)C1=O | -27 | 143* | 2.5 | 48 | 6 | 4
CC(C)CN=CC1=C(O)c2ccccc2C1=O | -25 | / | / | / | -4 | 2
Cc1cccc(NC(=O)c2onc3c2CCCC3)n1 | -78 | 119 | 2.5 | 158* | -1 | -15
O=C(COC(=O)[C@H](Cc1ccccc1)NC(=O)c1cccs1)NC1CC1 | -15 | 98 | 1.3 | -4 | -1 | 3
COc1ccc(-n2c(C)cc(/C=N/Nc3nnc(C)n3N)c2C)cc1 | / | 131* | 0.87 | 4 | 1 | 0
COc1cccc(C(=O)/C=C/Nc2cc(C)ccc2O)c1 | -2 | 134* | 25* | 2 | 5 | 5
SMILES | Mdm2 ligase inh | STAT1 activator | NF-kB neuron act | APP 5'UTR act | Wee1 degr inh | p97 ATPase inh
O=C(/C=C\Nc1ccc2c(c1)OCO2)c1ccccn1 | -99 | 21 | 1.3 | 120 | -6 | -18
CCOc1ccc(/C=N/O)cc1 | 8 | 104 | 1.2 | -13 | -2 | -3
Fc1ccccc1-c1nc(-c2ccccc2)no1 | -78 | 130* | 6.5* | 157* | 0 | -2
CCN(CC)C(=O)Oc1ccc2c(=O)c(-c3ccc(OC)cc3)coc2c1 | 2 | 144* | 1.8 | 74 | 0 | -3
O=C(Nc1ccc(-c2cn3ccccc3n2)cc1)c1ccco1 | -36 | 144* | 2.4 | 122 | 3 | -17
CCN1CCN(CC(=O)N2CCCC(C(=O)c3ccc(Oc4ccccc4)cc3)C2)CC1 (stereo not drawn) | 10 | 96 | 0.98 | -18 | -1 | 0
Brc1ccc(-c2noc(CCc3ccccc3)n2)cc1 | / | 101 | / | 18 | 0 | -8
O=C(N/N=C1/CC2C=CCC12)c1ccco1 (stereo not drawn) | 4 | 134* | 1.7 | 44 | 4 | -5
C=CCc1cccc(/C=N/NC(=O)c2ccccc2OC)c1O | -53 | 118 | 1.8 | -8 | 8.9* | -2
CC(=O)c1cc2c(cc1NS(=O)(=O)c1ccccc1F)OCO2 | -8 | 107 | 1 | -4 | 0 | 11
Cc1ccc2c(c1)sc[n+]2Cc1ccccc1 | -6 | 135* | 2.1 | 28 | -1 | -2
O=C(Cn1nnc2ccccc21)c1ccc(Br)cc1 | -21 | / | / | / | -3 | 6
C#CCN1C(=O)S/C(=C\c2ccc(N3CCOCC3)cc2C)C1=O | -11 | 132* | 1.6 | 74 | -2 | -4
Cn1nc(-c2ccc(OCC(=O)NCC3CCCO3)cc2)c2ccccc2c1=O (stereo not drawn) | -18 | 83 | 0.7 | 3 | 9.6* | -2
COc1ccccc1CNc1cc(C)ccc1C | -8 | 103 | 1.1 | 9 | 9.5* | -3
COCCSc1ccccc1C(=O)Nc1ccc2c(c1)OCCO2 | -4 | 104 | 1.2 | -4 | 2 | -3
Cc1cc(N2CCOCC2)ccc1/C=C1\SC(=O)N(C(C)C)C1=O | -6 | 120 | 0.71 | 16 | 3 | -4
CC(=O)c1ccc2c(c1)Cc1cc(C(C)=O)ccc1-2 | -10 | 146* | 3 | 75 | 2 | 4
Nc1ccc(C(=O)OCC(=O)Nc2ccc3c(c2)OCO3)cc1[N+](=O)[O-] | -11 | 91 | 0.83 | 9 | 11* | 5
O=C(CSc1nc2ccccc2c(=O)n1NC(=O)c1ccccc1)c1ccc(Cl)cc1 | -7 | 124 | 2 | 158* | 9.3* | -19
Cc1ccc(-c2cnc3c(Cl)c(C)nn3c2)cc1 | -20 | 90 | 6.5* | 244* | 1 | -11
CC(C)n1cc(NC(=O)c2cc(-c3ccccc3)on2)cn1 | -3 | 131* | 2.9 | -77 | 5 | -2

Screens: PubChem BioAssay, several laboratories
